Source: ChEMBL document CHEMBL2390866, “Novel pyrimidoazepine analogs as serotonin 5-HT(2A) and 5-HT(2C) receptor ligands for the treatment of obesity” (Eur J Med Chem, 2013)
pIC50: −log10 of the molar value.

Legend:
Mus musculus [1] = assay: Antiobesity activity in B6.V/J ob/ob mouse assessed as change in kidney weight at 25 mg/kg, po bid measured after 14 days (reference value: 0.339 +/- 0.009 g); format: functional
D(2) dopamine receptor = D(2) dopamine receptor (Homo sapiens, UniProt P14416); assay: Displacement of [3H]-methylspiperone from dopamine D2L receptor (unknown origin) after 60 mins
Sequence of D(2) dopamine receptor (P14416 whole entry): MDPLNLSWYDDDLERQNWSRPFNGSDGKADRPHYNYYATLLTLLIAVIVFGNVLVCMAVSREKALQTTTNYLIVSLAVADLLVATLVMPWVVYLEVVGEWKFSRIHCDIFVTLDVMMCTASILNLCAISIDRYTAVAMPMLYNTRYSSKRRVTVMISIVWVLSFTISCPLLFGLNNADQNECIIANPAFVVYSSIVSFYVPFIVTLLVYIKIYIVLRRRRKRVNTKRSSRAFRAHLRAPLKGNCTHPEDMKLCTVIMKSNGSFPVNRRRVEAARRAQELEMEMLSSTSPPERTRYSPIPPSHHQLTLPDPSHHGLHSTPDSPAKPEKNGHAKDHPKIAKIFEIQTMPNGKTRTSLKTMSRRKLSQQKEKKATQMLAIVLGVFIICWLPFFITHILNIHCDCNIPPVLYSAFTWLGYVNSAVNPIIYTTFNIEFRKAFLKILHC
Method in brief: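 Receptor membranes incubated at 27 °C, 60 min for D2L and 30 min for D3, with [3H]methylspiperone (0.2 nM for D2L, 0.25 nM for D3) and test compound at a range of concentrations. Buffer was 50 mM Tris-HCl pH 7.4, 10 mM MgCl2, 1 mM EDTA, 120 mM NaCl. Nonspecific binding defined with haloperidol (D2) or GR103691 (D3). IC50 obtained by nonlinear regression.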

[2] = AUC (0 to infinity) in Sprague-Dawley rat at 10 mg/kg, po; format: ADME, organism-based; parameters: time infinity, dose 10 mg/kg, route oral; settings: plasma
Mus musculus [3] = assay: Antiobesity activity in C57BL/6 mouse assessed as inhibition of food intake at 50 mg/kg, ip measured after 2 to 12 hrs relative to vehicle-treated control; format: functional; settings: C57BL/6, ip, route intraperitoneal
Method in brief: (§1)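 Male mice were acclimated 1 week at 23 ± 3 °C and 50 ± 20% humidity, then fasted 24 h. They were dosed once intraperitoneally with vehicle or compound: 50 mg/kg in C57BL/6, or 12.5, 25 or 50 mg/kg in B6.V-Lep^ob/J. Food intake was measured at 2, 6 and 12 h versus vehicle control.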

[4] = target: 5-hydroxytryptamine receptor 7 (Homo sapiens, UniProt P34969); assay: Displacement of [3H]-LSD from human recombinant 5HT-7 receptor expressed in CHOK1 cell membranes after 120 mins; parameters: species or system CHO-K1
Sequence of 5-hydroxytryptamine receptor 7 (P34969 whole entry): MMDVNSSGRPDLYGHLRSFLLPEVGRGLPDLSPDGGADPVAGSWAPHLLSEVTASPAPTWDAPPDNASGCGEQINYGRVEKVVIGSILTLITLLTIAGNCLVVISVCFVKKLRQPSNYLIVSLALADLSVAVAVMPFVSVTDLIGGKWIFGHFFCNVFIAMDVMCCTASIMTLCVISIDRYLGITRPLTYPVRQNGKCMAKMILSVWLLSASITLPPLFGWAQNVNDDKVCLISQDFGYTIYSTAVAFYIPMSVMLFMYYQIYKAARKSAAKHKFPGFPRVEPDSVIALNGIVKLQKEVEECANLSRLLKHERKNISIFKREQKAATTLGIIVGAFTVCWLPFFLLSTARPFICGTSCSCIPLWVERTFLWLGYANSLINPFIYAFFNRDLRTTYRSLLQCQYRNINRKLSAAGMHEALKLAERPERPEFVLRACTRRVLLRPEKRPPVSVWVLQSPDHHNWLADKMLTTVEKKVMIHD
Method in brief: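 CHO-K1 membranes expressing human 5-HT7 incubated with 3 nM [3H]LSD for 120 min at 27 °C in 50 mM Tris-HCl pH 7.4, 10 mM MgSO4, 0.5 mM EDTA. Filtered on glass-fiber filters presoaked in 0.3% PEI. Methiothepin defined nonspecific binding.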

Mus musculus [5] = assay: Antiobesity activity in B6.V/J ob/ob mouse assessed as inhibition of food intake at 50 mg/kg, ip measured up to 6 hrs relative to vehicle-treated control; format: functional; settings: route intraperitoneal; method in brief: as §1
Mus musculus [6] = assay: Antiobesity activity in B6.V/J ob/ob mouse assessed as inhibition of body weight gain at 12.5 mg/kg, ip measured after 12 hrs relative to vehicle-treated control; format: functional; settings: route intraperitoneal
Mus musculus [7] = assay: Antiobesity activity in B6.V/J ob/ob mouse assessed as change in liver weight at 25 mg/kg, po bid measured after 14 days (reference value: 3.396 +/- 0.162 g); format: functional
Mus musculus [8] = assay: Antiobesity activity in B6.V/J ob/ob mouse assessed as change in heart weight at 50 mg/kg, po bid measured after 14 days (reference value: 0.150 +/- 0.003 g); format: functional

SMILES: Cl.Clc1cccc(Nc2nc(Cc3ccccc3)nc3c2CCNCC3)c1
- Activity (Mus musculus [1]): 0.329 g
- pIC50 (D(2) dopamine receptor): 7.07
- AUC(0-inf) [2]: 1050 ng·h/mL
- inhibition in vivo at 50 mg/kg (Mus musculus [3]): 76.6%
- pIC50 [4]: 6.00
- inhibition in vivo at 50 mg/kg (Mus musculus [5]): 98.6%
- inhibition in vivo at 12.5 mg/kg (Mus musculus [6]): 24.9%
- Activity (Mus musculus [7]): 3.173 g
- Activity (Mus musculus [8]): 0.17 g
